Measurements published in PubChem BioAssay.
Active and inactive are the calls of the source.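 Rule for the calls, unless noted: active = GFP response above 150% of the DMSO level; inconclusive = fewer than 70 events counted for a yeast strain; inactive = the rest.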

Columns and labels:
[1] = hit retest on RPL19A-GFP reporter strain – cell-based, S. cerevisiae, flow cytometry, cherry picks, mother/daughter gates, confirmation (AID 2270;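 active = GFP response below 50% of the DMSO control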); conditions: 3 h, at 10 µM, stronger effect = lower value, 100 = same GFP as DMSO wells
[2] = yeast TOR pathway reporter LAP4-GFP change – cell-based, cherry picks, flow cytometry, mother/daughter gates, confirmation (AID 2271;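 active = GFP response above 150% of the DMSO control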;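 note: ratio of sample to DMSO plate mean so 100% equals DMSO level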); conditions: S. cerevisiae LAP4-GFP strain, 3 h, at 10 µM, stronger effect = higher value, 100 means same as DMSO control
In short: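 Test system: GFP-fusion yeast strain. Medium: synthetic complete (SC) yeast growth medium. Timing: 3 h treatment at 30 °C with rotation. Measured by: GFP by flow cytometry. Control set: positive rapamycin (400 ng/mL), negative DMSO.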

[3] = TOR pathway reporter MEP2-GFP, retest of hits – S. cerevisiae, flow cytometry GFP, cherry picks, confirmation (AID 2272;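 active = GFP response above 150% of the DMSO control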;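 note: ratio of well signal to plate DMSO mean so 100% equals DMSO level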); conditions: S. cerevisiae MEP2-GFP strain, 3 h, at 10 µM, stronger effect = higher value
[4] = yeast AGP1-GFP fluorescence change, single-dose – cell-based, flow cytometry, S. cerevisiae, cherry picks, confirmation (AID 2273);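 note: median GFP channel fluorescence over the whole cell population gate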; conditions: S. cerevisiae AGP1-GFP strain, 3 h, at 10 µM
[5] = TOR pathway CIT2 reporter hit retest – S. cerevisiae, GFP fusion, cherry picks, mother/daughter gates, confirmation (AID 2274); conditions: S. cerevisiae CIT2-GFP strain, flow cytometry, 3 h, at 10 µM, stronger effect = higher value
[6] = measured here: daughter cell gate
[7] = measured here: mother cell gate
[8] = measured here: daughter cell gate response
[9] = measured here: mother cell gate response

Compound | GFP response vs DMSO [1] | GFP response vs DMSO [1, 6] [%] | GFP response vs DMSO [1, 7] [%] | GFP response relative to DMSO [2] | GFP response relative to DMSO [2, 8] [%] | GFP response relative to DMSO [2, 9] [%] | GFP response vs DMSO [3] | GFP response, % of DMSO [4] | GFP response, % of DMSO [5] | GFP response, % of DMSO [5, 6] [%] | GFP response, % of DMSO [5, 7] [%]
Cc1cccn2c(=O)c(/C=C(\C#N)C(=O)NCc3ccco3)c(N3CCC(C(N)=O)CC3)nc12 | 89.5% (inactive) | 90.9 | 91.4 | 99.8% (inactive) | 99.7 | 100 | 103% (inactive) | 101% (inactive) | 92.2% (inactive) | 95.2 | 92.8
O=c1c2c(-c3ccc(Cl)cc3)csc2ncn1/N=C/c1cccc([N+](=O)[O-])c1O | 99.3% (inactive) | 99.3 | 98.6 | 97.7% (inactive) | 95 | 99.5 | 99.5% (inactive) | 96.2% (inactive) | 99.3% (inactive) | 98.3 | 98
Cc1ccc(S(=O)(=O)N2CC3CCC2C3)cc1 (stereo not drawn) | 101% (inactive) | 100 | 104 | 97.4% (inactive) | 97.2 | 99.3 | 97.8% (inactive) | 97.4% (inactive) | 112% (inactive) | 110 | 114
O=C(Cn1cc(/C=C\[N+](=O)[O-])c2ccccc21)Nc1ccccc1 | 97.4% (inactive) | 97.4 | 97.6 | 94.1% (inactive) | 94.4 | 94 | 98.3% (inactive) | 94.7% (inactive) | 99.7% (inactive) | 101 | 99.7
CC1(C)CC(=O)C(C(C2=C(O)CC(C)(C)CC2=O)c2cccs2)C(=O)C1 (stereo not drawn) | 100% (inactive) | 103 | 101 | 100% (inactive) | 102 | 100 | 97.5% (inactive) | 94.3% (inactive) | 101% (inactive) | 102 | 99.1
C/C(=N\NC(=O)c1cccc(Cl)c1)c1cccc(NC(=O)C(C)C)c1 | 96.2% (inactive) | 98.1 | 95.6 | 92.9% (inactive) | 94.4 | 92.3 | 103% (inactive) | 99.8% (inactive) | 100% (inactive) | 99.3 | 103
O=[N+]([O-])c1ccc(Sc2ccc(Cl)c(Cl)c2)nc1 | 97.1% (inactive) | 96.1 | 96.9 | 98.9% (inactive) | 102 | 100 | 103% (inactive) | 101% (inactive) | 98.6% (inactive) | 99.3 | 99.3
O=C(CN1C(=O)c2cccc3cccc(c23)C1=O)N1CCCCCC1 | 102% (inactive) | 101 | 101 | 97% (inactive) | 94.2 | 98.4 | 94.7% (inactive) | 100% (inactive) | 100% (inactive) | 101 | 101
CC(=O)Nc1ccc(S(=O)(=O)NC(CC(=O)NCCC2=CCCCC2)C(C)C)cc1 (stereo not drawn) | 99.8% (inactive) | 99.4 | 101 | 99.2% (inactive) | 99.2 | 96.1 | 102% (inactive) | 101% (inactive) | 101% (inactive) | 101 | 101
COC(=O)COc1ccc(S(=O)(=O)N2CCc3ccccc3C2)cc1 | 101% (inactive) | 100 | 103 | 101% (inactive) | 102 | 101 | 97.8% (inactive) | 99.4% (inactive) | 99.1% (inactive) | 96.5 | 101
CCCC(=O)Nc1ccc(NC(=O)c2cc3ccccc3o2)c(OC)c1 | 98.8% (inactive) | 98.4 | 98 | 98.2% (inactive) | 99.1 | 98.4 | 103% (inactive) | 102% (inactive) | 97.3% (inactive) | 99.2 | 87
CCNC(=O)/C(C#N)=C/c1c(N2CCOCC2)nc2ccccn2c1=O | 96.9% (inactive) | 99.3 | 95.4 | 102% (inactive) | 101 | 104 | 103% (inactive) | 102% (inactive) | 100% (inactive) | 101 | 99.3
Cc1cc(=O)oc2c(C(=O)/C=C\c3cccs3)c(O)ccc12 | 98% (inactive) | 100 | 95.3 | 145% (inactive) | 136 | 154 | 107% (inactive) | 101% (inactive) | 95.9% (inactive) | 99.2 | 91.9
O=C(Nc1nc(-c2ccc(Cl)s2)cs1)c1cccs1 | 93.8% (inactive) | 91 | 93.7 | 113% (inactive) | 107 | 119 | 97.2% (inactive) | 98.8% (inactive) | 83.3% (inactive) | 85.2 | 82.6
Cc1ccc(C2CC(c3ccco3)=NN2S(C)(=O)=O)cc1 (stereo not drawn) | 97.2% (inactive) | 97 | 97.1 | 105% (inactive) | 102 | 104 | 106% (inactive) | 93.8% (inactive) | 96.4% (inactive) | 98.3 | 95.6
Cc1ccc(S(=O)(=O)N2C3C=CC(C3)C2C(=O)O)cc1 (stereo not drawn) | 96% (inactive) | 97.6 | 95.2 | 95.3% (inactive) | 96 | 94.4 | 106% (inactive) | 98.4% (inactive) | 97.2% (inactive) | 97.6 | 98.2
CCOc1ccccc1C1N=C(c2ccc(OC)cc2)CC(c2ccccc2O)N1 (stereo not drawn) | 102% (inactive) | 103 | 100 | 106% (inactive) | 99.7 | 109 | 105% (inactive) | 102% (inactive) | 110% (inactive) | 108 | 109

Compound | GFP response vs DMSO [1] | GFP response vs DMSO [1, 6] [%] | GFP response vs DMSO [1, 7] [%] | GFP response relative to DMSO [2] | GFP response relative to DMSO [2, 8] [%] | GFP response relative to DMSO [2, 9] [%] | GFP response vs DMSO [3] | GFP response, % of DMSO [4] | GFP response, % of DMSO [5] | GFP response, % of DMSO [5, 6] [%] | GFP response, % of DMSO [5, 7] [%]
Cc1ccc(NC(=S)N2CCSC2c2cccs2)cc1 (stereo not drawn) | 98.5% (inactive) | 98.1 | 97.8 | 97.7% (inactive) | 99 | 97.4 | 108% (inactive) | 101% (inactive) | 103% (inactive) | 99.3 | 103
O=C1c2ccsc2SCCN1Cc1c(F)cccc1Cl | 92.8% (inactive) | 90.7 | 93.9 | 112% (inactive) | 110 | 113 | 96.8% (inactive) | 99% (inactive) | 98.8% (inactive) | 99.2 | 98.1
COc1ccc(CN2CN(C(C)C)CSC2=S)cc1 | 98.8% (inactive) | 96.7 | 92.1 | 112% (inactive) | 106 | 107 | 146% (inactive) | 107% (inactive) | 80.8% (inactive) | 80.1 | 75.1
COc1ccc(C(=O)Nc2c(N)nc[nH]c2=O)cc1 | 102% (inactive) | 99.3 | 99 | 97% (inactive) | 97.5 | 97.3 | 105% (inactive) | 103% (inactive) | 105% (inactive) | 103 | 102
Cc1oc2c(CN3CCCC(C)C3)c(O)ccc2c(=O)c1-c1ccccc1 (stereo not drawn) | 102% (inactive) | 102 | 104 | 143% (inactive) | 151 | 141 | 141% (inactive) | 107% (inactive) | 147% (inactive) | 152 | 143
O=C(COc1ccccc1)NNC(=S)NC(=O)c1ccccc1 | 114% (inactive) | 118 | 110 | 171% (active) | 165 | 166 | 127% (inactive) | 116% (inactive) | 108% (inactive) | 121 | 98.7
CCCc1cc(=O)n(-c2nc3ccccc3s2)[nH]1 | 102% (inactive) | 102 | 101 | 101% (inactive) | 101 | 99.4 | 99% (inactive) | 104% (inactive) | 97.3% (inactive) | 97.4 | 96.8
CCc1ccc2c(c1)C1(NN=C(c3ccccc3)S1)C(=O)N2 (stereo not drawn) | 101% (inactive) | 99.1 | 97.7 | 133% (inactive) | 125 | 140 | 114% (inactive) | 102% (inactive) | 94.4% (inactive) | 99.2 | 89.5
O=C(OCn1ncc(Br)c(Br)c1=O)c1c(F)cccc1F | 93.3% (inactive) | 94 | 90.6 | 168% (active) | 153 | 175 | 98.8% (inactive) | 116% (inactive) | 97.2% (inactive) | 105 | 88.8
CCCc1[nH]nc2c1C1(C(=O)N(CC)c3ccccc31)C(C#N)=C(N)O2 (stereo not drawn) | 96.6% (inactive) | 95.9 | 96.9 | 96.7% (inactive) | 97.6 | 94 | 98.3% (inactive) | 98.5% (inactive) | 101% (inactive) | 99.1 | 101
CCCCNC(=O)c1ccc2c(SCC(=O)O)c3c(nc2c1)CCCC3 | 98.7% (inactive) | 96.7 | 99 | 101% (inactive) | 104 | 97.5 | 99.5% (inactive) | 98% (inactive) | 97.8% (inactive) | 98.3 | 98
O=[N+]([O-])/C=C/c1cn(Cc2ccc(Cl)cc2)c2ccccc12 | 105% (inactive) | 102 | 103 | 95% (inactive) | 95.6 | 96.2 | 100% (inactive) | 98.3% (inactive) | 106% (inactive) | 106 | 102
COC(=O)Cn1nc(-c2ccccc2)c2ccccc21 | 92% (inactive) | 88.5 | 92.9 | 106% (inactive) | 101 | 106 | 109% (inactive) | 97.3% (inactive) | 102% (inactive) | 101 | 98.1
CCCCOc1cccc(/C=C(\C#N)C(=O)NC2CC2)c1 | 93.5% (inactive) | 92.1 | 92.5 | 117% (inactive) | 114 | 116 | 113% (inactive) | 92.7% (inactive) | 99.7% (inactive) | 99.1 | 96.1
CN(C)c1ccc(N=Cc2nc(-c3ccccc3)oc2OC(=O)c2cccc(Cl)c2)cc1 | 101% (inactive) | 99.2 | 101 | 97.4% (inactive) | 97.2 | 99.3 | 100% (inactive) | 98.7% (inactive) | 102% (inactive) | 99.7 | 102
COc1cc(SSc2cc(OC)cc([N+](=O)[O-])c2N)c(N)c([N+](=O)[O-])c1 | 89% (inactive) | 78.4 | 80.4 | 265% (active) | 153 | 252 | 118% (inactive) | 124% (inactive) | 145% (inactive) | 112 | 143
